The values below come from ChEMBL document CHEMBL1649398, “Synthesis and evaluation of tumor cell growth inhibition of methyl 3-amino-6-[(hetero)arylethynyl]thieno[3,2-b]pyridine-2-carboxylates. Structure-activity relationships, effects on the cell cycle and apoptosis” (Eur J Med Chem, 2011).

One data set deals with MCF7. The data set is described as follows: Growth inhibition of human MCF7 cells after 48 hrs by SRB assay. It counts as functional. To be noted: MCF7, 48 h. The method, boiled down: (§1)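 Adherent cells kept in RPMI-1640 with 5% heat-inactivated FBS, 2 mM glutamine and antibiotics at 37 °C, 5% CO₂. Plated at 1.5 ×10⁵ cells/mL (MCF-7) or 0.75 ×10⁵ cells/mL (A375-C5, NCI-H460) and grown 24 h. […] TCA fixation, SRB stain, absorbance 492 nm. GI₅₀ is 50% inhibition of net growth; mean ± SEM, three experiments in duplicate.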
On the technique in general: In SRB staining, fixed cells bind dye roughly in proportion to their protein.

For data set [1], the system named is NCI-H460. The data set is described as follows: Growth inhibition of human NCI-H460 cells after 48 hrs by SRB assay. It counts as functional. To be noted: NCI-H460, 48 h. The gist of the method:
as §1

A short description of data set [2]: Growth inhibition of human A375-C5 cells after 48 hrs by SRB assay. It counts as functional. To be noted: A375-C5, 48 h. The gist of the method:
as §1

The test system of data set [3] is NCI-H460. The data set is described as follows: Cell cycle arrest in human NCI-H460 cells assessed as accumulation at G2/M phase at GI50 after 48 hrs by flow cytometry. The data set is classed as functional. For orientation: In flow cytometry, cells or beads pass a laser one at a time.
Data set [4] relates to NCI-H460. The data set is described as follows: Induction of apoptosis in human NCI-H460 cells at GI50 after 48 hrs by V-FITC/propidium iodide staining-based flow cytometry. The data set is classed as functional.
The subject of data set [5] is NCI-H460. The data set is described as follows: Cell cycle arrest in human NCI-H460 cells assessed as accumulation at S phase at GI50 after 48 hrs by flow cytometry. It counts as functional.
For data set [6], the system named is NCI-H460. The data set is described as follows: Cell cycle arrest in human NCI-H460 cells assessed as accumulation at G0/G1 phase at GI50 after 48 hrs by flow cytometry. The data set is classed as functional.
Data set [7] in a line: Solubility of the compound in DMSO at 150 uM. The data set is classed as physicochemical.

By GI50 is commonly meant the concentration at which growth is held to half of that of the control. A lower GI50 goes with greater sensitivity of the cells.

The structures appear in SMILES notation.

For `COC(=O)c1sc2cc(C#Cc3cccnc3)cnc2c1N`, the GI50 (in the data set on MCF7; in the data set on NCI-H460 [1]; in data set [2]) was greater than 150 µM in each case.
With `COC(=O)c1sc2cc(C#Cc3ccsc3)cnc2c1N`, the GI50 turned out to be 27.7 µM in the data set with MCF7, 24.8 µM in the data set on NCI-H460 [1] and 29.6 µM in data set [2].
Taken in the same sequence, the figures for `COC(=O)c1sc2cc(C#Cc3ccccc3)cnc2c1N` were greater than 150 µM, greater than 150 µM and greater than 150 µM.
Taken in the same sequence, the figures for `COC(=O)c1sc2cc(C#Cc3ccccc3OC)cnc2c1N` were greater than 47.3 µM, greater than 47.3 µM and greater than 47.3 µM.
Taken in the same sequence, the figures for `COC(=O)c1sc2cc(C#Cc3cccc(OC)c3)cnc2c1N` were 33.4 µM, 49 µM and greater than 75 µM.
Take `COC(=O)c1sc2cc(C#Cc3ccc(OC)cc3)cnc2c1N`: the Activity worked out at 18.3% in the data set on NCI-H460 [3], 18.7% in the data set with NCI-H460 [4], 22% in the data set on NCI-H460 [5] and 59.7% with NCI-H460 [6]. The GI50 in the data set with MCF7 was 0.46 µM; in the data set on NCI-H460 [1] it was 0.32 µM; in data set [2], greater than 37.5 µM.
On to `COC(=O)c1sc2cc(C#Cc3ccccc3N)cnc2c1N`, for which the Activity with NCI-H460 [3] came to 24.6%; in the data set on NCI-H460 [4], 25.3%; in the data set with NCI-H460 [5], 23.1%; with NCI-H460 [6], 54.7%. Also, the GI50 was 4.1 µM with MCF7, 5.7 µM with NCI-H460 [1] and 3.1 µM in data set [2].
For the molecule `COC(=O)c1sc2cc(C#Cc3cccc(N)c3)cnc2c1N`, the figures for the GI50 (in the data set with MCF7; in the data set on NCI-H460 [1]; in data set [2]) were 10.8 µM, 11.5 µM and 11.6 µM, respectively.
Take `COC(=O)c1sc2cc(C#Cc3ccc(N)cc3)cnc2c1N`: the Activity with NCI-H460 [3] is recorded as 13.4%; in the data set with NCI-H460 [4] it was 17%; in the data set on NCI-H460 [5] it was 18.6%; with NCI-H460 [6] it was 68%. Moreover, the 50% growth inhibitory concentration (GI50) stood at 2.6 µM with MCF7, 8.9 µM in the data set with NCI-H460 [1] and 4.8 µM in data set [2].
`COC(=O)c1sc2cc(C#Cc3ccc(N(C)C)cc3)cnc2c1N`: the GI50 in the data set on MCF7 is 20.6 µM; in the data set on NCI-H460 [1], 16.6 µM; in data set [2], 17.7 µM.
Taken in the same sequence, the figures for `COC(=O)c1sc2cc(C#Cc3ccccc3F)cnc2c1N` were greater than 150 µM, greater than 150 µM and greater than 150 µM.
Taken in the same sequence, the figures for `COC(=O)c1sc2cc(C#Cc3ccc(F)cc3)cnc2c1N` were 29 µM, 24 µM and 48.4 µM.
Taken in the same sequence, the figures for `COC(=O)c1sc2cc(C#Cc3ccccn3)cnc2c1N` were 37.4 µM, 34.9 µM and 13.9 µM.
On to `C[S+](C)[O-]` [DIMETHYL SULFOXIDE], for which the Activity in the data set with NCI-H460 [3] came to 16.1%; in the data set on NCI-H460 [4], 12.2%; in the data set with NCI-H460 [5], 28.8%; in the data set with NCI-H460 [6] it was 55.1%.
Consider `COc1cccc2c1C(=O)c1c(O)c3c(c(O)c1C2=O)C[C@@](O)(C(=O)CO)C[C@@H]3O[C@H]1C[C@H](N)[C@H](O)[C@H](C)O1` [DOXORUBICIN], for which the solubility entry in data set [7] is “Insoluble”.
